How the values were obtained:
[1] = pH of saturated solutions in biorelevant media; type: physicochemical; details: 24 h, 37 °C, pH probe; for pH of saturated solution in FaSSGF: excess solid in FaSSGF, initial pH 1.6; for pH of saturated solution in FaSSGF / pH of saturated solution in FaSSIF / pH of saturated solution in FeSSIF: 350 rpm, n = 3; for pH of saturated solution in FaSSIF: excess solid in FaSSIF, initial pH 6.5; for pH of saturated solution in FeSSIF: excess solid in FeSSIF, initial pH 5.0
Method in brief: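 Excess solid was added separately to 1 mL of each medium: FaSSIF (pH 6.5; NaTC 3 mM, lecithin 0.75 mM), FeSSIF (pH 5.0; 15 mM, 3.75 mM), FaSSGF (pH 1.6; 0.08 mM, 0.02 mM), or blank versions without NaTC and lecithin. Samples were shaken at 350 rpm for 24 h at 37 °C, then read with a pH probe. Triplicate; mean ± standard deviation, n = 3.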

[2] = approximate, from the literature; ref not given; cited from earlier work
Saturation = type: physicochemical; details: 24 h, 37 °C, in words; for saturation solubility in gastric media, rank among the media: FaSSGF and blank FaSSGF, pH 1.6

Row | pH of saturated solution in FaSSGF [1] | pH of saturated solution in FaSSIF [1] | pH of saturated solution in FeSSIF [1] | saturation solubility in FaSSIF, rank among the media (Saturation; FaSSIF, pH 6.5) | Compound | pKa [2] | pH of media in the presence of excess material, all media investigated ([1]; FaSSIF, FeSSIF, FaSSGF and blank equivalents) | saturation solubility in gastric media, rank among the media (Saturation)
1 | 9.2 | 9.0 | 8.8 | – | CCCCCCCCCC(=O)[O-].[Na+] [C10, sodium caprate] | approximately 5 | – | –
2 | – | – | – | – | insulin: recombinant human insulin procured from Merck KGaA, used as model peptide | – | did not appear to impact media pH | highest solubility
3 | 7.6 | 7.9 | 7.7 | highest | O=C([O-])CCCCCCCNC(=O)c1ccccc1O.[Na+] [SNAC, salcaprozate sodium] | approximately 5 | – | lowest

Reference: PMC12239073 (Molecular Pharmaceutics, 2025)
